Experimental data of several laboratories.
Lines come from different studies, so protocols differ.
Cell line: A549
Read-out: cell growth or viability

SMILES | technique | time | IC50 [µM]
O=C(NO)Nc1nc2ccc(Br)cc2c(=O)n1-c1ccccc1 | MTT | 48 h | 28
CC(=O)O[C@H]1C(=O)[C@@]2(C)[C@H]([C@H](OC(=O)c3ccccc3)[C@]3(O)C[C@H](OC(=O)[C@H](O)[C@@H](NC(=O)c4ccccc4)c4ccccc4)C(C)=C1C3(C)C)[C@]1(OC(C)=O)CO[C@@H]1C[C@@H]2O | MTT | 72 h | 0.64
CCCC(C)C(=O)Nc1ccc(-c2ccc3ncn(CCC)c(=O)c3c2)cn1 (centres unmarked) | CCK-8 | 72 h | 9.85
N=C(N)c1ccc(OCCCCCOc2ccc(C(=N)N)cc2)cc1 | ATP luminescence | 72 h | 12.8
CN1CCc2c(c3ccccc3n2Cc2ccc(C(=O)NO)cc2)C1 | CCK-8 | 48 h | 27.8
COc1cccc(NC(=O)Nc2nc3cc(-c4ccc5ncn(Cc6ccccc6)c(=O)c5c4)ccc3s2)c1 | MTT | 72 h | 3.39
CNC(=O)c1cc(Oc2ccc(NC(=O)Nc3ccc(Cl)c(C(F)(F)F)c3)cc2)ccn1 | MTT | 24 h | 2.92
CCCCC(=O)Nc1ccc(-c2ccc3ncn(CC4CCC4)c(=O)c3c2)cn1 | CCK-8 | 72 h | 0.32
O=C(O)c1ccc(NCc2cccc([N+](=O)[O-])c2)cc1 | resazurin | 72 h | > 100
CCCCn1cnc2ccc(-c3ccc4sc(NC(=O)Nc5ccc(F)cc5)nc4c3)cc2c1=O | MTT | 72 h | 1.27
CCCCC(=O)Nc1ccc(-c2ccc3ncn(CC)c(=O)c3c2)cn1 | CCK-8 | 72 h | 0.92
NS(=O)(=O)c1ccc(-n2nc(-c3nnc(S)o3)cc2-c2ccccc2)cc1 | fluorescence | 48 h | 26.9
CCCCn1cnc2ccc(-c3ccc(NC(=O)Nc4ccc(CC)cc4)nc3)cc2c1=O | CCK-8 | 72 h | > 10
COc1cc(CNc2ccc(C(=O)O)cc2)ccc1O | resazurin | 72 h | > 100
OC1CCN(c2ccc(/C=N/NC(=S)Nc3ccc(Cl)cc3)cc2)CC1 | MTT | 24 h | 2.92
Cc1cc(NS(=O)(=O)c2ccc(NC(=O)/C(C#N)=C/c3ccncc3)cc2)no1 | MTT | 48 h | 196
C/C(=N\CCNCCNCC/N=C(\C)c1c(O)c2ccccc2oc1=O)c1c(O)c2ccccc2oc1=O | MTT | 48 h | 6.66
CCCCC(=O)Nc1ncc(-c2ccc3ncn(CCC)c(=O)c3c2)cn1 | CCK-8 | 72 h | 1.25
C(=N\Nc1cc(N/N=C/c2ccc3ccccc3n2)nc(-c2ccccc2)n1)/c1ccc2ccccc2n1 | MTT | 48 h | 7.32
CC#CCn1cnc2ccc(-c3ccc(NC(=O)CCCC)nc3)cc2c1=O | CCK-8 | 72 h | > 10
O=C(Nc1ccc(C(F)(F)F)cc1)Nc1nc2cc(-c3ccc4ncn(CCN5CCOCC5)c(=O)c4c3)ccc2s1 | MTT | 72 h | 2.01
CCCCn1cnc2ccc(-c3ccc(NC(=O)Nc4ccc(F)cc4)nc3)cc2c1=O | CCK-8 | 72 h | 0.79
CCCNC(=S)N/N=C/c1cccc2cc3ccccc3nc12 | MTT | 48 h | > 50
